Test results published in ChEMBL document CHEMBL1122544, “Azasteroids as inhibitors of rat prostatic 5 alpha-reductase” (J Med Chem, 1984).

target: T1, 3-oxo-5-alpha-steroid 4-dehydrogenase 1 (Rattus norvegicus) (UniProt P24008); test: In vitro inhibitory activity against rat prostatic 5-alpha-reductase (150 ng/tube)
T1 sequence (whole entry): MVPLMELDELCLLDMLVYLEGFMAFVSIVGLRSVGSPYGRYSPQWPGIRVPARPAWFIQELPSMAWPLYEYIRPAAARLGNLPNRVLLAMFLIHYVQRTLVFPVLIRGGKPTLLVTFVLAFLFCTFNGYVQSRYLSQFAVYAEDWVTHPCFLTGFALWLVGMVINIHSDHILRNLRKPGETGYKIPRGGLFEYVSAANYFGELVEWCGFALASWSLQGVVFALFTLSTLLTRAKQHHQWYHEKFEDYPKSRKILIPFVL
How it was run: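 Rat prostatic enzyme preparation incubated with radioactive T and excess NADPH in 0.21 mL medium; 150 ng steroid per incubation (approx. 2 μM). Read-out is percent prevention of [³H]T conversion to [³H]DHT vs. control incubation without inhibitor. Duplicate assays, progesterone (150 ng) or a reference azasteroid (25 ng) as positive controls; most values single, separate determinations, approximate.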

**Q.** `CC(=O)O[C@H]1CCC2C3CC[C@H]4CC(=O)NCC4(C)C3CCC21C` (some centres not stated) was tested. Which inhibition did it give?
**A.** 35%

**Q.** For `CC12CCNC(=O)C1CCC1C2CCC2(C)C1CC[C@@H]2O` (some centres not stated), which inhibition is on record?
**A.** 0%

**Q.** `CCN(CC)C(=O)[C@H]1CCC2C3CCC4N(C)C(=N)CCC4(C)C3CCC21C` (some centres not stated) was tested. Which inhibition did it give?
**A.** 22%

**Q.** With `CCN(CC)C(=O)[C@H]1CCC2C3CCC4N(C)C(=S)CCC4(C)C3CCC21C` (some centres not stated) as the compound, how does the inhibition read?
**A.** 50%

**Q.** Which inhibition does the source give for `CC(O)[C@H]1CC[C@H]2[C@@H]3CCC4N(C)C(=O)CC[C@]4(C)[C@H]3CC[C@]12C` (some centres not stated) here?
**A.** 100%

**Q.** With `CCN(CC)C(=O)[C@H]1CCC2C3CCC4N(C)C(=O)C(=O)CC4(C)C3CCC21C` (some centres not stated) as the compound, how does the inhibition read?
**A.** 78%

**Q.** Which inhibition does the source give for `CCN(CC)C(=O)/C=C1\CC[C@H]2[C@@H]3CCC4N(C)C(=O)CC[C@]4(C)[C@H]3CC[C@]12C` (some centres not stated) here?
**A.** 100%

**Q.** For `CCN(CC)C(=O)C[C@H]1CC[C@H]2[C@@H]3CCC4N(C)C(=O)CC[C@]4(C)[C@H]3CC[C@]12C` (some centres not stated), which inhibition is on record?
**A.** 97%

**Q.** How did the inhibition turn out when `CN1C(=O)CCC2(C)C3CCC4(C)C(CC[C@@H]4CN)C3CCC12` (some centres not stated) was run?
**A.** 80%

**Q.** Which inhibition does the source give for `CCN1C(=O)CC[C@@]2(C)C1CC[C@@H]1[C@@H]2CC[C@@]2(C)[C@H]1CC[C@@]21CCCO1` (some centres not stated) here?
**A.** 27%

**Q.** How did the inhibition turn out when `CCN(CC)C(=O)[C@H]1CC[C@H]2[C@@H]3CC[C@H]4N(C)C(=O)C=C[C@]4(C)[C@H]3CC[C@]12C` was run?
**A.** 63%

**Q.** For `CCN(CC)C(=O)[C@H]1CCC2C3CCC4N(C)C(=O)/C(=C/O)CC4(C)C3CCC21C` (some centres not stated), which inhibition is on record?
**A.** 48%

**Q.** Which inhibition does the source give for `CC(=O)N[C@H]1CCC2C3CCC4N(C)C(=O)CCC4(C)C3CCC21C` (some centres not stated) here?
**A.** 76%

**Q.** How did the inhibition turn out when `CC(=O)O[C@H]1CCC2C3CC[C@H]4CNC(=O)CC4(C)C3CCC21C` (some centres not stated) was run?
**A.** 0%

**Q.** How did the inhibition turn out when `CC(CCC(=O)O)[C@H]1CC[C@H]2[C@@H]3CCC4N(C)C(=O)CC[C@]4(C)[C@H]3CC[C@]12C` (some centres not stated) was run?
**A.** 88%

**Q.** For `CC(=O)O[C@H]1CCC2C3CC[C@H]4NC(=O)CCCC4(C)C3CCC21C` (some centres not stated), which inhibition is on record?
**A.** 94%

**Q.** `COC(=O)[C@H]1CCC2C3CCC4N(C)C(=O)CCC4(C)C3CCC21C` (some centres not stated) was tested. Which inhibition did it give?
**A.** 96%

**Q.** With `CCNC(=O)[C@H]1CCC2C3CCC4N(C)C(=O)CCC4(C)C3CCC21C` (some centres not stated) as the compound, how does the inhibition read?
**A.** 83%

**Q.** `CCN(CC)C(=O)[C@H]1CCC2C3CCC4N(C)CCCC4(C)C3CCC21C` (some centres not stated) was tested. Which inhibition did it give?
**A.** 44%

**Q.** `CCN(CC)C(=O)[C@H]1CC[C@H]2[C@@H]3CC[C@@H]4N(C)C(=O)CC[C@]4(C)[C@H]3CC[C@]12C` was tested. Which inhibition did it give?
**A.** 7%

**Q.** How did the inhibition turn out when `CC(=O)[C@H]1CC[C@H]2[C@@H]3CC[C@H]4CS(=O)(=O)C[C@]4(C)[C@H]3CC[C@]12C` (stereo in doubt; 43) was run?
**A.** 13%

**Q.** How did the inhibition turn out when `CC(=O)O[C@H]1CCC2C3CC[C@H]4CN(C(C)=O)CCC4(C)C3CCC21C` (some centres not stated) was run?
**A.** 33%

**Q.** With `CC(=O)[C@H]1CCC2C3CCC4NC(=O)CCC4(C)C3CCC21C` (some centres not stated) as the compound, how does the inhibition read?
**A.** 100%

**Q.** Which inhibition does the source give for `CN1C(=O)CC[C@@]2(C)C1CC[C@H]1[C@@H]3CC[C@H](C(=O)O)[C@@]3(C)CC[C@@H]12` (some centres not stated) here?
**A.** 90%

**Q.** `CC(O)[C@@]1(O)CC[C@H]2[C@@H]3CCC4N(C)C(=O)CC[C@]4(C)[C@H]3CC[C@@]21C` (some centres not stated) was tested. Which inhibition did it give?
**A.** 100%

**Q.** Which inhibition does the source give for `CCCCCCCCNC(=O)[C@H]1CCC2C3CCC4N(C)C(=O)CCC4(C)C3CCC21C` (some centres not stated) here?
**A.** 100%

**Q.** With `CCN(CC)C(=O)[C@H]1CCC2C3CCC4N(C)C(=O)C5OC5C4(C)C3CCC21C` (some centres not stated) as the compound, how does the inhibition read?
**A.** 19%

**Q.** Which inhibition does the source give for `CN1C(=O)CC[C@@]2(C)C1CC[C@H]1[C@@H]3CC[C@H](O)[C@@]3(C)CC[C@@H]12` (some centres not stated) here?
**A.** 72%

**Q.** Which inhibition does the source give for `CCN(CC)C(=O)[C@H]1CC[C@H]2[C@@H]3CC[C@H]4NC(=O)C=C[C@]4(C)[C@H]3CC[C@]12C` here?
**A.** 74%

**Q.** How did the inhibition turn out when `CCN(CC)C(=O)[C@H]1CCC2C3CC[C@H]4N(C)C(=O)[C@H](O)CC4(C)C3CCC21C` (some centres not stated) was run?
**A.** 46%

**Q.** How did the inhibition turn out when `CC(=O)O[C@H]1CCC2C3CC[C@H]4CC(=O)NCCC4(C)C3CCC21C` (some centres not stated) was run?
**A.** 0%

**Q.** With `CN1C(=O)CCC2(C)C3CCC4(C)/C(=C/C(=O)O)CCC4C3CCC12` (configuration not stated) as the compound, how does the inhibition read?
**A.** 92%

**Q.** Which inhibition does the source give for `CCN(CC)C(=O)CCC(C)[C@H]1CC[C@H]2[C@@H]3CCC4N(C)C(=O)CC[C@]4(C)[C@H]3CC[C@]12C` (some centres not stated) here?
**A.** 100%

**Q.** Which inhibition does the source give for `CCN(CC)C(=O)[C@H]1CCC2C3CCC4N(CCO)C(=O)CCC4(C)C3CCC21C` (some centres not stated) here?
**A.** 0%

**Q.** Which inhibition does the source give for `CN1C(=O)CCC2(C)C3CCC4(C)C(CC[C@@H]4C(N)=O)C3CCC12` (some centres not stated) here?
**A.** 91%

**Q.** With `CCN(CC)C(=O)C(C)[C@H]1CC[C@H]2[C@@H]3CCC4N(C)C(=O)CC[C@]4(C)[C@H]3CC[C@]12C` (some centres not stated) as the compound, how does the inhibition read?
**A.** 83%

**Q.** For `CCN(CC)C(=O)[C@H]1CC[C@H]2[C@@H]3CC[C@H]4N(C)C(=O)CC[C@]4(C)[C@H]3CC[C@]12C`, which inhibition is on record?
**A.** 99%

**Q.** How did the inhibition turn out when `CCN(CC)C(=O)[C@H]1CCC2C3CCC4N(c5ccccc5)C(=O)CCC4(C)C3CCC21C` (some centres not stated) was run?
**A.** 5%

**Q.** For `CCN(CC)C(=O)[C@H]1CCC2C3CCC4N(C)/C(=N/O)CCC4(C)C3CCC21C` (some centres not stated), which inhibition is on record?
**A.** 77%

**Q.** `CC(=O)[C@H]1CC[C@H]2[C@@H]3CC[C@H]4CS(=O)(=O)C[C@]4(C)[C@H]3CC[C@]12C` (stereo in doubt; 42) was tested. Which inhibition did it give?
**A.** 13%

**Q.** `CCN(CC)C(=O)[C@H]1CCC2C3CCC4N(NC)C(=O)CCC4(C)C3CCC21C` (some centres not stated) was tested. Which inhibition did it give?
**A.** 24%

**Q.** `CC(=O)[C@H]1CC[C@H]2[C@@H]3CC[C@H]4CS(=O)(=O)C[C@]4(C)[C@H]3CC[C@]12C` (stereo in doubt; 44) was tested. Which inhibition did it give?
**A.** 13%

**Q.** How did the inhibition turn out when `CC(C)N(C(=O)[C@H]1CC[C@H]2[C@@H]3CCC4N(C)C(=O)CC[C@]4(C)[C@H]3CC[C@]12C)C(C)C` (some centres not stated) was run?
**A.** 100%

**Q.** How did the inhibition turn out when `CCN(CC)C(=O)[C@H]1CCC2C3CCC4N(C)/C(=N\C)CCC4(C)C3CCC21C` (some centres not stated) was run?
**A.** 49%

**Q.** Which inhibition does the source give for `CCN(CC)C(=O)[C@H]1CCC2C3CCC4N(C)C(=O)CC4(C)C3CCC21C` (some centres not stated) here?
**A.** 7%

**Q.** For `CN1C(=O)CC[C@@]2(C)C1CC[C@@H]1[C@@H]2CC[C@@]2(C)[C@H]1CC[C@@]21CCCO1` (some centres not stated), which inhibition is on record?
**A.** 81%

**Q.** For `CC(=O)[C@H]1CCC2C3CCC4N(C)C(=O)CCC4(C)C3CCC21C` (some centres not stated), which inhibition is on record?
**A.** 100%

**Q.** Which inhibition does the source give for `COC(=O)CCC(C)[C@H]1CC[C@H]2[C@@H]3CCC4N(C)C(=O)CC[C@]4(C)[C@H]3CC[C@]12C` (some centres not stated) here?
**A.** 84%

**Q.** With `CCCCCCCCCC[C@H]1CCC2C3CCC4N(C)C(=O)CCC4(C)C3CCC21C` (some centres not stated) as the compound, how does the inhibition read?
**A.** 7%

**Q.** How did the inhibition turn out when `CC(CO)[C@H]1CC[C@H]2[C@@H]3CCC4N(C)C(=O)CC[C@]4(C)[C@H]3CC[C@]12C` (some centres not stated) was run?
**A.** 100%

**Q.** How did the inhibition turn out when `CC(=O)N[C@@H]1CC[C@H]2[C@@H]3CCC4N(C)C(=O)CC[C@]4(C)[C@H]3CC[C@]12C` (some centres not stated) was run?
**A.** 87%

**Q.** `CCN(CC)C(=O)[C@H]1CCC2C3CC[C@H]4N(C)C(=O)[C@@H](C)CC4(C)C3CCC21C` (some centres not stated) was tested. Which inhibition did it give?
**A.** 99%

**Q.** For `CC(=O)O[C@H]1CCC2C3CC[C@H]4CNC(=O)CCC4(C)C3CCC21C` (some centres not stated), which inhibition is on record?
**A.** 0%

**Q.** Which inhibition does the source give for `CCN(CC)C(=O)[C@H]1CC[C@H]2[C@@H]3CC[C@@H]4NC(=O)CC[C@]4(C)[C@H]3CC[C@]12C` here?
**A.** 95%

**Q.** With `CC12COC(=O)C=C1CCC1C2CCC2(C)C1CC[C@]2(C)O` (some centres not stated) as the compound, how does the inhibition read?
**A.** 8%

**Q.** How did the inhibition turn out when `C[C@]12CCC(=O)NC1CC[C@@H]1[C@@H]2CC[C@@]2(C)[C@H]1CC[C@@]21CCCO1` (some centres not stated) was run?
**A.** 68%

**Q.** How did the inhibition turn out when `CN1C(=O)CCC2(C)C1=CCC1C2CCC2(C)C1CC[C@@H]2O` (some centres not stated) was run?
**A.** 36%

**Q.** With `CCOC(=O)C[C@H]1CC[C@H]2[C@@H]3CC[C@H]4N(C)C(=O)CC[C@]4(C)[C@H]3CC[C@]12C` as the compound, how does the inhibition read?
**A.** 88%

**Q.** For `CN1C(=O)CCC2C3CCC4(C)C(CC[C@@H]4O)C3CCC21` (some centres not stated), which inhibition is on record?
**A.** 81%

**Q.** How did the inhibition turn out when `CC12CCC(=O)NC1CCC1C2CCC2(C)C1CC[C@@H]2O` (some centres not stated) was run?
**A.** 57%

**Q.** `CC(C(=O)O)[C@H]1CC[C@H]2[C@@H]3CCC4N(C)C(=O)CC[C@]4(C)[C@H]3CC[C@]12C` (some centres not stated) was tested. Which inhibition did it give?
**A.** 96%

**Q.** How did the inhibition turn out when `COC(=O)[C@H]1CCC2C3CC[C@H]4CC(=O)OCC4(C)C3CCC21C` (some centres not stated) was run?
**A.** 0%
